In brackets after ≈: the same amount, converted by molar mass.
Assays:
Type in all cases: functional
Staphylococcus aureus [1] = assay: Antibacterial activity against methicillin-sensitive Staphylococcus aureus after 16 hrs by NCCLS agar dilution method
How it was run: (§1)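 Agar dilution MIC. Stocks were 320 μg/mL in 50% aqueous DMSO, 2-fold serially diluted in sterile water, then diluted 10-fold into Mueller–Hinton agar to give 16–0.03125 μg/mL final. Organisms were grown in MH broth at 35 °C for 8 h and adjusted to 0.5 McFarland. They were spotted onto drug-containing plates with a multipoint inoculator and incubated at 35 °C for 16 h. Linezolid was the positive control.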

Staphylococcus aureus [2] = assay: Antibacterial activity against methicillin-resistant Staphylococcus aureus after 16 hrs by NCCLS agar dilution method; how it was run: as §1
[3] = system: Staphylococcus epidermidis; assay: Antibacterial activity against methicillin-resistant Staphylococcus epidermidis after 16 hrs by NCCLS agar dilution method; how it was run: as §1
Streptococcus pneumoniae = assay: Antibacterial activity against penicillin-resistant Streptococcus pneumoniae after 16 hrs by NCCLS agar dilution method; how it was run: as §1
Enterococcus faecalis [4] = assay: Antibacterial activity against Enterococcus faecalis after 16 hrs by NCCLS agar dilution method
How it was run: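 Agar dilution MIC per NCCLS, 6 E. faecalis strains. Stock was 320 μg/mL in 50% water/DMSO, serially 2-fold diluted in sterile water, then 10-fold into Mueller–Hinton agar to give 16–0.03125 μg/mL final. Inocula came from MH broth cultures grown 8 h at 35 °C, adjusted to 0.5 McFarland and spotted by multipoint inoculator. Plates were read after 16 h at 35 °C.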

[5] = system: Staphylococcus epidermidis; assay: Antibacterial activity against methicillin-sensitive Staphylococcus epidermidis after 16 hrs by NCCLS agar dilution method; how it was run: as §1
Staphylococcus aureus [6] = assay: Antibacterial activity against linezolid-resistant Staphylococcus aureus after 16 hrs by NCCLS agar dilution method; how it was run: as §1
[7] = system: Staphylococcus epidermidis; assay: Antibacterial activity against linezolid-resistant Staphylococcus epidermidis after 16 hrs by NCCLS agar dilution method; how it was run: as §1
Enterococcus faecium = assay: Antibacterial activity against linezolid-resistant Enterococcus faecium after 16 hrs by NCCLS agar dilution method; how it was run: as §1
Enterococcus faecalis [8] = assay: Antibacterial activity against linezolid-resistant Enterococcus faecalis after 16 hrs by NCCLS agar dilution method; how it was run: as §1
Staphylococcus aureus [9] = assay: Antibacterial activity against Staphylococcus aureus ATCC 29213 after 16 hrs by NCCLS agar dilution method; conditions: ATCC 29213, 16 h; how it was run: as §1

## O=C1O[C@H](CO)CN1c1ccc(-c2ccc3c(c2)OC[C@H]2[C@H](CO)OC(=O)N32)cn1
Staphylococcus aureus [1]
  MIC: 0.5 µg/mL (≈ 1.21 µM)
Staphylococcus aureus [2]
  MIC: 0.5 µg/mL (≈ 1.21 µM)
[3]
  MIC: 0.5 µg/mL (≈ 1.21 µM)
Streptococcus pneumoniae
  MIC: 0.5 µg/mL (≈ 1.21 µM)
Enterococcus faecalis [4]
  MIC: 0.5 µg/mL (≈ 1.21 µM)
[5]
  MIC: 0.5 µg/mL (≈ 1.21 µM)

## O=C1O[C@@H](CO)CN1c1ccc(-c2ccc3c(c2)OC[C@H]2[C@H](CO)OC(=O)N32)cn1
Staphylococcus aureus [1]
  MIC: 0.5 µg/mL (≈ 1.21 µM)
Staphylococcus aureus [2]
  MIC: 0.5 µg/mL (≈ 1.21 µM)
[3]
  MIC: 0.5 µg/mL (≈ 1.21 µM)
Streptococcus pneumoniae
  MIC: 0.5 µg/mL (≈ 1.21 µM)
Enterococcus faecalis [4]
  MIC: 0.5 µg/mL (≈ 1.21 µM)
[5]
  MIC: 0.5 µg/mL (≈ 1.21 µM)

## NCC1CN(c2ccc(-c3ccc4c(c3)OC[C@H]3[C@H](CO)OC(=O)N43)cn2)C(=O)O1 (some centres undefined)
Staphylococcus aureus [1]
  MIC: 1 µg/mL (≈ 2.42 µM)
Staphylococcus aureus [2]
  MIC: 1 µg/mL (≈ 2.42 µM)
[3]
  MIC: 2 µg/mL (≈ 4.85 µM)
Streptococcus pneumoniae
  MIC: 2 µg/mL (≈ 4.85 µM)
Enterococcus faecalis [4]
  MIC: 1 µg/mL (≈ 2.42 µM)
[5]
  MIC: 0.5 µg/mL (≈ 1.21 µM)

## CN1CCN(c2ccc(-c3ccc4c(c3)OC[C@H]3[C@H](CO)OC(=O)N43)cn2)C1=O
Staphylococcus aureus [1]
  MIC: 2 µg/mL (≈ 5.05 µM)
Staphylococcus aureus [2]
  MIC: 2 µg/mL (≈ 5.05 µM)
[3]
  MIC: 4 µg/mL (≈ 10.1 µM)
Streptococcus pneumoniae
  MIC: 4 µg/mL (≈ 10.1 µM)
Enterococcus faecalis [4]
  MIC: 8 µg/mL (≈ 20.2 µM)
[5]
  MIC: 2 µg/mL (≈ 5.05 µM)

## CC(C)N1CCN(c2ccc(-c3ccc4c(c3)OC[C@H]3[C@H](CO)OC(=O)N43)cn2)C1=O
Staphylococcus aureus [1]
  MIC: 4 µg/mL (≈ 9.42 µM)
Staphylococcus aureus [2]
  MIC: 2 µg/mL (≈ 4.71 µM)
[3]
  MIC: 4 µg/mL (≈ 9.42 µM)
Streptococcus pneumoniae
  MIC: 4 µg/mL (≈ 9.42 µM)
Enterococcus faecalis [4]
  MIC: 8 µg/mL (≈ 18.8 µM)
[5]
  MIC: 2 µg/mL (≈ 4.71 µM)

## CC(=O)N1CCN(c2ccc(-c3ccc4c(c3)OC[C@H]3[C@H](CO)OC(=O)N43)cn2)C1=O
Staphylococcus aureus [1]
  MIC: 8 µg/mL (≈ 18.8 µM)
Staphylococcus aureus [2]
  MIC: 4 µg/mL (≈ 9.42 µM)
[3]
  MIC: 8 µg/mL (≈ 18.8 µM)
Streptococcus pneumoniae
  MIC: 8 µg/mL (≈ 18.8 µM)
Enterococcus faecalis [4]
  MIC: 4 µg/mL (≈ 9.42 µM)
[5]
  MIC: 4 µg/mL (≈ 9.42 µM)

## CC(C)N1CC(c2ccc(-c3ccc4c(c3)OC[C@H]3[C@H](CO)OC(=O)N43)cn2)OC1=O (some centres undefined)
Staphylococcus aureus [1]
  MIC: 1 µg/mL (≈ 2.35 µM)
Staphylococcus aureus [2]
  MIC: 1 µg/mL (≈ 2.35 µM)
[3]
  MIC: 2 µg/mL (≈ 4.7 µM)
Streptococcus pneumoniae
  MIC: 2 µg/mL (≈ 4.7 µM)
Enterococcus faecalis [4]
  MIC: 1 µg/mL (≈ 2.35 µM)
[5]
  MIC: 1 µg/mL (≈ 2.35 µM)

## CN1CC(c2ccc(-c3ccc4c(c3)OC[C@H]3[C@H](CO)OC(=O)N43)cn2)OC1=O (some centres undefined)
Staphylococcus aureus [1]
  MIC: 0.5 µg/mL (≈ 1.26 µM)
Staphylococcus aureus [2]
  MIC: 0.5 µg/mL (≈ 1.26 µM)
[3]
  MIC: 0.5 µg/mL (≈ 1.26 µM)
Streptococcus pneumoniae
  MIC: 1 µg/mL (≈ 2.52 µM)
Enterococcus faecalis [4]
  MIC: 1 µg/mL (≈ 2.52 µM)
[5]
  MIC: 0.25 µg/mL (≈ 0.629 µM)

## CN1C[C@H](c2ccc(-c3ccc4c(c3)OC[C@H]3[C@H](CO)OC(=O)N43)cn2)OC1=O
Staphylococcus aureus [1]
  MIC: 1 µg/mL (≈ 2.52 µM)
Staphylococcus aureus [2]
  MIC: 1 µg/mL (≈ 2.52 µM)
[3]
  MIC: 1 µg/mL (≈ 2.52 µM)
Streptococcus pneumoniae
  MIC: 2 µg/mL (≈ 5.03 µM)
Enterococcus faecalis [4]
  MIC: 2 µg/mL (≈ 5.03 µM)
[5]
  MIC: 0.5 µg/mL (≈ 1.26 µM)

## Cc1cc(C#N)ncc1-c1ccc2c(c1)OC[C@H]1[C@H](CO)OC(=O)N21
Staphylococcus aureus [1]
  MIC: 0.25 µg/mL (≈ 0.741 µM)
Staphylococcus aureus [2]
  MIC: 0.25 µg/mL (≈ 0.741 µM)
[3]
  MIC: 0.25 µg/mL (≈ 0.741 µM)
Streptococcus pneumoniae
  MIC: 1 µg/mL (≈ 2.96 µM)
Enterococcus faecalis [4]
  MIC: 4 µg/mL (≈ 11.9 µM)
[5]
  MIC: 0.25 µg/mL (≈ 0.741 µM)

## N#Cc1ccc(-c2ccc3c(c2)OC[C@H]2[C@H](CN)OC(=O)N32)cn1
Staphylococcus aureus [1]
  MIC: > 16 µg/mL
Streptococcus pneumoniae
  MIC: > 16 µg/mL
Enterococcus faecalis [4]
  MIC: > 16 µg/mL
[5]
  MIC: > 16 µg/mL

## Cc1cc(N2CCOC2=O)ncc1-c1ccc2c(c1)OC[C@H]1[C@H](CO)OC(=O)N21
Staphylococcus aureus [1]
  MIC: 0.5 µg/mL (≈ 1.26 µM)
Staphylococcus aureus [2]
  MIC: 0.5 µg/mL (≈ 1.26 µM)
[3]
  MIC: 1 µg/mL (≈ 2.52 µM)
Streptococcus pneumoniae
  MIC: 2 µg/mL (≈ 5.03 µM)
Enterococcus faecalis [4]
  MIC: 4 µg/mL (≈ 10.1 µM)
[5]
  MIC: 0.5 µg/mL (≈ 1.26 µM)

## Cn1nnc(-c2ccc(-c3ccc4c(c3)OC[C@H]3[C@H](CO)OC(=O)N43)cn2)n1
Staphylococcus aureus [1]
  MIC: 1 µg/mL (≈ 2.63 µM)
Staphylococcus aureus [2]
  MIC: 1 µg/mL (≈ 2.63 µM)
[3]
  MIC: 1 µg/mL (≈ 2.63 µM)
Streptococcus pneumoniae
  MIC: 1 µg/mL (≈ 2.63 µM)
Enterococcus faecalis [4]
  MIC: 4 µg/mL (≈ 10.5 µM)
[5]
  MIC: 1 µg/mL (≈ 2.63 µM)

## O=C1O[C@@H](CO)[C@@H]2COc3cc(-c4ccc(Cn5cnnn5)nc4)ccc3N12
Staphylococcus aureus [1]
  MIC: 2 µg/mL (≈ 5.26 µM)
Staphylococcus aureus [2]
  MIC: 2 µg/mL (≈ 5.26 µM)
[3]
  MIC: 1 µg/mL (≈ 2.63 µM)
Streptococcus pneumoniae
  MIC: 4 µg/mL (≈ 10.5 µM)
Enterococcus faecalis [4]
  MIC: 4 µg/mL (≈ 10.5 µM)
[5]
  MIC: 1 µg/mL (≈ 2.63 µM)

## O=C1O[C@@H](CO)[C@@H]2COc3cc(-c4ccc(C(F)(F)F)nc4)ccc3N12
Staphylococcus aureus [1]
  MIC: > 16 µg/mL
Streptococcus pneumoniae
  MIC: > 16 µg/mL
Enterococcus faecalis [4]
  MIC: > 16 µg/mL
[5]
  MIC: > 16 µg/mL

## O=C1O[C@@H](CO)[C@@H]2COc3cc(-c4ccc(CO)nc4)ccc3N12
Staphylococcus aureus [1]
  MIC: 1 µg/mL (≈ 3.05 µM)
Staphylococcus aureus [2]
  MIC: 1 µg/mL (≈ 3.05 µM)
[3]
  MIC: 0.5 µg/mL (≈ 1.52 µM)
Streptococcus pneumoniae
  MIC: 2 µg/mL (≈ 6.09 µM)
Enterococcus faecalis [4]
  MIC: 4 µg/mL (≈ 12.2 µM)
[5]
  MIC: 0.5 µg/mL (≈ 1.52 µM)

## CC(O)c1ccc(-c2ccc3c(c2)OC[C@H]2[C@H](CO)OC(=O)N32)cn1 (some centres undefined)
Staphylococcus aureus [1]
  MIC: 1 µg/mL (≈ 2.92 µM)
Staphylococcus aureus [2]
  MIC: 1 µg/mL (≈ 2.92 µM)
[3]
  MIC: 1 µg/mL (≈ 2.92 µM)
Streptococcus pneumoniae
  MIC: 2 µg/mL (≈ 5.84 µM)
Enterococcus faecalis [4]
  MIC: 2 µg/mL (≈ 5.84 µM)
[5]
  MIC: 1 µg/mL (≈ 2.92 µM)

## CC(C)(O)c1ccc(-c2ccc3c(c2)OC[C@H]2[C@H](CO)OC(=O)N32)cn1
Staphylococcus aureus [1]
  MIC: 1 µg/mL (≈ 2.81 µM)
Staphylococcus aureus [2]
  MIC: 1 µg/mL (≈ 2.81 µM)
[3]
  MIC: 2 µg/mL (≈ 5.61 µM)
Streptococcus pneumoniae
  MIC: 2 µg/mL (≈ 5.61 µM)
Enterococcus faecalis [4]
  MIC: 4 µg/mL (≈ 11.2 µM)
[5]
  MIC: 1 µg/mL (≈ 2.81 µM)

## Cn1nnc(-c2ccc(-c3ccc(N4C[C@H](CO)OC4=O)cc3F)cn2)n1 [TEDIZOLID]
Staphylococcus aureus [6]
  MIC: 8 µg/mL (≈ 21.6 µM)
[7]
  MIC: 2 µg/mL (≈ 5.4 µM)
Enterococcus faecium
  MIC: 2 µg/mL (≈ 5.4 µM)
Enterococcus faecalis [8]
  MIC: 2 µg/mL (≈ 5.4 µM)
Staphylococcus aureus [9]
  MIC: 0.25 µg/mL (≈ 0.675 µM)

Source: ChEMBL document CHEMBL2321795, “Solubility-driven optimization of (pyridin-3-yl) benzoxazinyl-oxazolidinones leading to a promising antibacterial agent” (J Med Chem, 2013)
